In ChEMBL document CHEMBL3861990, “Elaboration of a proprietary thymidylate kinase inhibitor motif towards anti-tuberculosis agents” (Bioorg Med Chem, 2016):
pKi: −log10 of the molar value.

assay: Inhibition of recombinant Mycobacterium tuberculosis TMPK expressed in Escherichia coli using dTMP as substrate in presence of ATP/pyruvate kinase/lactate dehydrogenase/nucleoside diphosphate kinase by coupled spectrophotometric assay
Procedure, shortened: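 Coupled assay read at 334 nm. Medium: 50 mM Tris-HCl pH 7.4, 50 mM KCl, 2 mM MgCl2, 0.2 mM NADH, 1 mM phosphoenolpyruvate, and 2 units each of LDH, pyruvate kinase and NDP kinase. ATP fixed at 0.5 mM and dTMP at 0.05 mM. Analogues varied from 0.01 to 1 mM. Result reported as Ki.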

With `Cc1cn(C/C=C\CN2c3cccc4cccc(c34)S2(=O)=O)c(=O)[nH]c1=O` as the molecule, how does the pKi read?
Its pKi is 6.57.

assay: Inhibition of recombinant Mycobacterium tuberculosis TMPK using dTMP as substrate measured after 1 min in presence of ATP/pyruvate kinase/lactate dehydrogenase/nucleoside diphosphate kinase by coupled spectrophotometric assay
Procedure, shortened: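 Medium: 50 mM Tris-HCl pH 7.4, 50 mM KCl, 2 mM MgCl2, 0.2 mM NADH, 1 mM phosphoenolpyruvate, and 2 units each of LDH, pyruvate kinase and NDP kinase. ATP fixed at 0.5 mM and dTMP at 0.05 mM. Analogues varied from 0.01 to 1 mM. Result reported as Ki.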

With `Nc1nc(=O)n([C@H]2C[C@H](O)[C@@H](CO)O2)cc1Br` as the molecule, how does the pKi read?
The pKi was 5.30.

With `Cc1cn([C@H]2CCN(Cc3cccc(Oc4ccccc4)c3)C2)c(=O)[nH]c1=O` as the molecule, how does the pKi read?
Its pKi is 5.11.

With `Cc1cn([C@@H]2CCCN(Cc3ccc(Oc4ccccc4)cc3)C2)c(=O)[nH]c1=O` as the molecule, how does the pKi read?
Its pKi is 3.86.

With `Cc1cn([C@@H]2CCN(Cc3cccc(Oc4ccccc4)c3)C2)c(=O)[nH]c1=O` as the molecule, how does the pKi read?
The pKi was 5.09.

With `Cc1cn([C@H]2CCCN(Cc3ccc(Oc4ccccc4)cc3)C2)c(=O)[nH]c1=O` as the molecule, how does the pKi read?
Its pKi is 4.67.

With `Cc1cn(CC2CCN(Cc3cccc(Oc4ccccc4)c3)C2)c(=O)[nH]c1=O` (racemic) as the molecule, how does the pKi read?
Its pKi is 3.96.

With `Cc1cn(CC2CCN(Cc3ccc(Oc4ccccc4)cc3)C2)c(=O)[nH]c1=O` (racemic) as the molecule, how does the pKi read?
Its pKi is 3.57.

With `Cc1cn(C2CCCN(Cc3ccc(Oc4ccccc4)cc3)C2)c(=O)[nH]c1=O` (racemic) as the molecule, how does the pKi read?
Its pKi is 4.65.

With `Cc1cn(C2CCCN(C(=O)c3ccc(Oc4ccccc4)cc3)C2)c(=O)[nH]c1=O` (racemic) as the molecule, how does the pKi read?
The pKi was 4.84.

With `Cc1cn(CC2CCCN(Cc3cccc(Oc4ccccc4)c3)C2)c(=O)[nH]c1=O` (racemic) as the molecule, how does the pKi read?
The pKi was 3.73.

With `Cc1cn(C2CCCN(C(=O)c3cccc(Oc4ccccc4)c3)C2)c(=O)[nH]c1=O` (racemic) as the molecule, how does the pKi read?
Its pKi is 5.68.
